Square brackets hold non-standard residues; d marks the D form. Peptide text beside a SMILES is read from it. Hyp = O=C(O)[C@@H]1C[C@@H](O)CN1; Ahx = NCCCCCC(=O)O
Tests used:
MDA-MB-231 = test: Cytotoxicity against human MDA-MB-231 cells incubated for 1 week by CellTiter 96 Aqueous One Solution based assay; type: functional, cell-based; conditions: MDA-MB-231, 168 h
Summary of the method: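 Cells grown in RPMI-1640 (T47D, BT549) or DMEM (MDA-MB-231) with 10% FBS, 37 °C, 5% CO2. Seeded 2 × 10^3/well, exposed to a gradient concentration of peptide for 1 week. MTS-type reagent added 20 μL per 100 μL medium, 1 h at 37 °C, absorbance read at 490 nm. EC50 derived from the concentration–response curve.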

MCF7 [1] = test: Inhibition of His-tagged BRD4 ET domain to Flag-tagged JMJD6 (unknown origin) protein-protein interaction in human MCF7 cells assessed as fold decrease in His-tagged BRD4 ET level at 10 uM incubated for 12 hrs by immunoblotting assay (reference value: […]); type: cell-based
MCF7 [2] = test: Cytotoxicity against human MCF7 cells incubated for 1 week by CellTiter 96 Aqueous One Solution based assay; type: functional, cell-based; conditions: MCF7, 168 h
Summary of the method: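 Cells (2 × 10^3/well, DMEM + 10% FBS, 37 °C, 5% CO2) treated with a concentration gradient of peptide for 1 week. MTS reagent added for 1 h, absorbance read at 490 nm, EC50 derived.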

[3] = molecular target: T1, von Hippel-Lindau disease tumor suppressor/Bromodomain-containing protein 4 (Homo sapiens) (UniProt O60885+P40337); test: PROTAC activity at VHL/His-tagged BDR4 ET domain (1047 to 1362 residues) (unknown origin) transfected in MCF7 cells assessed as degradation by measuring fold change in remaining BRD4 level at 5 uM incubated for 24 hrs by immunoblotting analysis (reference value: […]); type: cell-based
T1 sequence (P40337 whole entry, looked up, other chains not shown, the tested form may be a part): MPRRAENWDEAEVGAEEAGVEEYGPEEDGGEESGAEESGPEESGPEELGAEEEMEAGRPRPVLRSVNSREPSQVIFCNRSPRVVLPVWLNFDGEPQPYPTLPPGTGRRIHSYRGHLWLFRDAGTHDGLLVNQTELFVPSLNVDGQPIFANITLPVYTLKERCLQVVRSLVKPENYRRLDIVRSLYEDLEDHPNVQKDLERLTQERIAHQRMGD

[4] = molecular target: T2, von Hippel-Lindau disease tumor suppressor/Bifunctional arginine demethylase and lysyl-hydroxylase JMJD6 (Homo sapiens) (UniProt P40337+Q6NYC1); test: Protac activity at VHL/JMJD6 in human MCF7 cells assessed as degradation by measuring fold change in remaining JMJD6 level at 5 uM incubated for 24 hrs by immunoblotting analysis (reference value: […]); type: cell-based
[5] = molecular target: T1, von Hippel-Lindau disease tumor suppressor/Bromodomain-containing protein 4 (Homo sapiens); test: PROTAC activity at VHL/His-tagged BDR4 ET domain (1047 to 1362 residues) (unknown origin) transfected in MCF7 cells assessed as degradation by measuring fold change in remaining BRD4 level at 20 uM incubated for 24 hrs by immunoblotting analysis (reference value: […]); type: cell-based
[6] = molecular target: T1, von Hippel-Lindau disease tumor suppressor/Bromodomain-containing protein 4 (Homo sapiens); test: PROTAC activity at VHL/His-tagged BDR4 ET domain (1 to 470 residues) (unknown origin) transfected in MCF7 cells assessed as degradation by measuring fold change in remaining BRD4 level at 10 uM incubated for 24 hrs by immunoblotting analysis (reference value: […]); type: cell-based
[7] = molecular target: T1, von Hippel-Lindau disease tumor suppressor/Bromodomain-containing protein 4 (Homo sapiens); test: PROTAC activity at VHL/His-tagged BDR4 […] (unknown origin) transfected in MCF7 cells assessed as degradation by measuring fold change in remaining BRD4 level at 10 uM incubated for 12 hrs by immunoblotting analysis (reference value: […]); type: cell-based
[8] = molecular target: T1, von Hippel-Lindau disease tumor suppressor/Bromodomain-containing protein 4 (Homo sapiens); test: PROTAC activity at VHL/BDR4 ET domain in human MCF7 cells assessed as degradation by measuring fold change in remaining BRD4 level at 10 uM incubated for 24 hrs in presence of MG132 by immunoblotting analysis (reference value: […]); type: cell-based
[9] = molecular target: T1, von Hippel-Lindau disease tumor suppressor/Bromodomain-containing protein 4 (Homo sapiens); test: PROTAC activity at VHL/His-tagged BDR4 ET domain (1047 to 1362 residues) (unknown origin) transfected in MCF7 cells assessed as degradation by measuring fold change in remaining BRD4 level at 10 uM incubated for 12 hrs by immunoblotting analysis (reference value: […]); type: cell-based
[10] = molecular target: T2, von Hippel-Lindau disease tumor suppressor/Bifunctional arginine demethylase and lysyl-hydroxylase JMJD6 (Homo sapiens); test: PROTAC activity at VHL/JMJD6 in human MCF7 cells assessed as degradation by measuring fold change in remaining JMJD6 level at 10 uM incubated for 24 hrs in presence of TAT-PiET by immunoblotting analysis relative to TAT/TAT-PROTAC; type: cell-based
Summary of the method: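 MCF7 cells were left untreated or given TAT, TAT-PROTAC, TAT-PiET or the PROTAC peptide (each 10 μM) for 24 h. Lysates were immunoblotted with β-actin for loading. Three repeats, quantified in the Supporting Table.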

[11] = molecular target: T1, von Hippel-Lindau disease tumor suppressor/Bromodomain-containing protein 4 (Homo sapiens); test: PROTAC activity at VHL/BDR4 ET domain in human MCF7 cells assessed as degradation by measuring fold change in remaining BRD4 level at 10 uM incubated for 12 hrs by immunoblotting analysis (reference value: […]); type: cell-based
[12] = molecular target: T1, von Hippel-Lindau disease tumor suppressor/Bromodomain-containing protein 4 (Homo sapiens); test: PROTAC activity at VHL/BDR4 ET domain in human MCF7 cells assessed as degradation by measuring fold change in remaining BRD4 level at 10 uM incubated for 24 hrs by immunoblotting analysis (reference value: […]); type: cell-based
[13] = molecular target: T1, von Hippel-Lindau disease tumor suppressor/Bromodomain-containing protein 4 (Homo sapiens); test: PROTAC activity at VHL/BDR4 ET domain in human MCF7 cells assessed as degradation by measuring fold change in remaining BRD4 level at 2.5 uM incubated for 24 hrs by immunoblotting analysis (reference value: […]); type: cell-based
[14] = molecular target: T2, von Hippel-Lindau disease tumor suppressor/Bifunctional arginine demethylase and lysyl-hydroxylase JMJD6 (Homo sapiens); test: Protac activity at VHL/JMJD6 in human MCF7 cells assessed as degradation by measuring fold change in remaining JMJD6 level at 10 uM incubated for 12 hrs by immunoblotting analysis (reference value: […]); type: cell-based
[15] = molecular target: T2, von Hippel-Lindau disease tumor suppressor/Bifunctional arginine demethylase and lysyl-hydroxylase JMJD6 (Homo sapiens); test: Protac activity at VHL/JMJD6 in human MCF7 cells assessed as degradation by measuring fold change in remaining JMJD6 level at 2.5 uM incubated for 24 hrs by immunoblotting analysis (reference value: […]); type: cell-based
[16] = molecular target: T1, von Hippel-Lindau disease tumor suppressor/Bromodomain-containing protein 4 (Homo sapiens); test: PROTAC activity at VHL/BDR4 ET domain in human MCF7 cells assessed as degradation by measuring fold change in remaining BRD4 level at 10 uM incubated for 6 hrs by immunoblotting analysis (reference value: […]); type: cell-based
[17] = molecular target: T1, von Hippel-Lindau disease tumor suppressor/Bromodomain-containing protein 4 (Homo sapiens); test: PROTAC activity at VHL/His-tagged BDR4 ET domain (471 to 730 residues) (unknown origin) transfected in MCF7 cells assessed as degradation by measuring fold change in remaining BRD4 level at 10 uM incubated for 24 hrs by immunoblotting analysis (reference value: […]); type: cell-based
[18] = molecular target: T1, von Hippel-Lindau disease tumor suppressor/Bromodomain-containing protein 4 (Homo sapiens); test: PROTAC activity at VHL/BDR4 ET domain in human MCF7 cells assessed as degradation by measuring fold change in remaining BRD4 level at 10 uM incubated for 24 hrs in presence of TAT-PiET by immunoblotting analysis relative to TAT/TAT-PROTAC; type: cell-based
Summary of the method: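 MCF7 cells are treated with PROTAC peptide (dose series, or 10 μM over a time course, or 10 μM with or without MG132 10 μM) for up to 24 h. Comparators are TAT, TAT-PiET, or TAT-PROTAC at 10 μM. BRD4 is measured by immunoblot, normalised to β-actin; three repeats.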

[19] = molecular target: T2, von Hippel-Lindau disease tumor suppressor/Bifunctional arginine demethylase and lysyl-hydroxylase JMJD6 (Homo sapiens); test: Protac activity at VHL/JMJD6 in human MCF7 cells assessed as degradation by measuring fold change in remaining JMJD6 level at 10 uM incubated for 24 hrs in presence of MG132 by immunoblotting analysis (reference value: […]); type: cell-based
[20] = molecular target: T1, von Hippel-Lindau disease tumor suppressor/Bromodomain-containing protein 4 (Homo sapiens); test: PROTAC activity at VHL/His-tagged BDR4 ET domain (1 to 470 residues) (unknown origin) transfected in MCF7 cells assessed as degradation by measuring fold change in remaining BRD4 level at 10 uM incubated for 12 hrs by immunoblotting analysis (reference value: […]); type: cell-based

H-YGRKKRRQRRRRNQKFKCGE-OH
EC50 (MDA-MB-231): 4.68 µM | fold change (FC) (MCF7 [1]): 0.49 | EC50 (MCF7 [2]): 8.13 µM

CC[C@H](C)[C@H](NC(=O)[C@H](Cc1ccc(O)cc1)NC(=O)[C@@H]1C[C@@H](O)CN1C(=O)[C@H](C)NC(=O)[C@@H](NC(=O)CCCCCNC(=O)[C@H](CCC(=O)O)NC(=O)CNC(=O)[C@H](CS)NC(=O)[C@H](CCCCN)NC(=O)[C@H](Cc1ccccc1)NC(=O)[C@H](CCCCN)NC(=O)[C@H](CCC(N)=O)NC(=O)[C@H](CC(N)=O)NC(=O)[C@H](CCCNC(=N)N)NC(=O)[C@H](CCCNC(=N)N)NC(=O)[C@H](CCCNC(=N)N)NC(=O)[C@H](CCCNC(=N)N)NC(=O)[C@H](CCC(N)=O)NC(=O)[C@H](CCCNC(=N)N)NC(=O)[C@H](CCCNC(=N)N)NC(=O)[C@H](CCCCN)NC(=O)[C@H](CCCCN)NC(=O)[C@H](CCCNC(=N)N)NC(=O)CNC(=O)[C@@H](N)Cc1ccc(O)cc1)[C@@H](C)CC)C(=O)O (H-YGRKKRRQRRRRNQKFKCGE[Ahx]IA[Hyp]YI-OH)
fold change (FC) [3]: 1.09 | fold change (FC) [4]: 0.77 | fold change (FC) [5]: 1.05 | fold change (FC) [6]: 1.11 | fold change (FC) [7]: 0.99 | fold change (FC) [8]: 0.96 | fold change (FC) [9]: 1.11 | fold change (FC) [10]: 0.84 | fold change (FC) [11]: 0.55 | fold change (FC) [12]: 0.26 | fold change (FC) [13]: 0.92 | fold change (FC) [14]: 0.85 | fold change (FC) [15]: 0.91 | fold change (FC) [16]: 0.72 | fold change (FC) [17]: 0.68 | fold change (FC) [18]: 0.84 | fold change (FC) [19]: 0.88 | fold change (FC) [20]: 1.11
